Screens from PubChem.
NR2E3 ag-1: NR2E3 agonists in two-hybrid cells, primary screen, cell-based, luminescence, CHO-S, Gal4-NCOR/VP16-NR2E3; AID 602229, 2012; 0.35% of 360,000 active; inhibition of corepressor binding, % at 3.98 µM; Photoreceptor-specific nuclear receptor (Homo sapiens), Q9Y5X4; luciferase;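 active means inhibition above the mean of all tested compounds plus 3 SD, cut at about 70% in these data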;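 further: 0% = DMSO with NR2E3 transfected cells and 100% = cells lacking NR2E3 construct; higher means lower luciferase signal from less NR2E3 corepressor binding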
MT1-MMP act inh: blockers of MT1-MMP proenzyme processing, primary screen, HT1080 RFP-PRO-GFP cells, GFP/RFP fluorescence; Matrix metalloproteinase-14 (Homo sapiens), P50281; 0.061% of 360,000 active; AID 651647, 2012; GFP/RFP ratio change, % at 20 µM; GFP/RFP ratio fluorescence, overnight; percent of plate control window, DMSO zero;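 active means GFP/RFP ratio change of at least 30% with cell ATP level not reduced by more than half and red fluorescence within 50% of control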
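Material: RFP-PRO-GFP reporter HT1080 cells. Dosing: single-point 20 µM compound, 1% DMSO. Controls: DMSO and RFP-L50D-GFP cell wells. Timing: cells overnight before dosing, compound overnight, 37 °C, 5% CO2. Measure: GFP/RFP fluorescence ratio.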
NR1D1 modulator: modulators of Rev-erb alpha DNA binding, primary screen, biochemical, FITC-DNA, fluorescence polarization, uHTS | Rev-erbα–FITC-DNA binding, 90 min | activity, % at 10 µM | 0.79% of 370,000 active | AID 1259318, 2017;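 active means activity above about 14%, limit read from the data; passing the limit was not always enough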;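 further: 0% = DMSO wells with 35 nM protein and 100% = DMSO wells with 750 nM protein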
Target sequence (P20393 whole entry, looked up): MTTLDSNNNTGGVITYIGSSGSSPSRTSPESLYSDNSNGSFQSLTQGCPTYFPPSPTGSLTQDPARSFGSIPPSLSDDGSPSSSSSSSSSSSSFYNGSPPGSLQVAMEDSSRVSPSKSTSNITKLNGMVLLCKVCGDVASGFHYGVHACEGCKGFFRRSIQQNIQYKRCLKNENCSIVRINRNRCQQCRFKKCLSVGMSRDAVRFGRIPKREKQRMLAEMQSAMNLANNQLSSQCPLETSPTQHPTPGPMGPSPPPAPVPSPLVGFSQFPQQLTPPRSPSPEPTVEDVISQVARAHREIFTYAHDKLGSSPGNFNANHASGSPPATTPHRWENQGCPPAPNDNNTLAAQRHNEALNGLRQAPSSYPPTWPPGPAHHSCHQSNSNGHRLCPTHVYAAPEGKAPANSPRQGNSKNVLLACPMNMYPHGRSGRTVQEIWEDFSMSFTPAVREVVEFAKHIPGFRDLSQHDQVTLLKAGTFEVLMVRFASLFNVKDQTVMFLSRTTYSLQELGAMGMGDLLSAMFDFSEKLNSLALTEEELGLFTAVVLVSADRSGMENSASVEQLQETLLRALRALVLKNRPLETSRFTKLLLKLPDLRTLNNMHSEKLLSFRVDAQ
SKN-1 block: suppressors of acrylamide-induced Pgst-4::GFP reporter in worms, primary screen, SKN-1 inhibitor project, whole organism, uHTS, GFP/RFP fluorescence ratio, strain VP596. 0.49% of 360,000 active. AID 624304, 2012. inhibition, % at 21.8 µM. C. elegans VP596 Pgst-4::GFP/RFP ratio, 24 h;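 active means interference check ratio from 0.5 to 1.5 plus GFP to RFP signal ratio inhibition reaching or exceeding a fixed threshold, cut at about 30% in these data, passing the limit was not always enough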
PG9 Ab binder: binders of HIV-1 gp120 antibody PG9, primary screen, biochemical, TR-FRET. HIV-1 gp120 / PG9 antibody interaction. TR-FRET gp120-PG9 antibody binding. inhibition, % at 6.7 µM. 0.43% of 360,000 active. AID 624416, 2012; in the data active means inhibition above about 8.5%
NR2E3 ag-2: inhibitors of NR2E3-RetCOR corepressor binding, primary screen, NR2E3 agonist project, biochemical, TR-FRET, GST-NR2E3, biotin-RetCOR; Photoreceptor-specific nuclear receptor (Homo sapiens), Q9Y5X4; 1536-well; inhibition of corepressor binding, % at 4.78 µM; 0.12% of 320,000 active; AID 2300, 2010;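 active means percent inhibition above the cutoff of mean plus 3 SD of all tested compounds, set per screening campaign, cut at about 20% in these data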;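 further: 0% = DMSO wells and 100% = biotin wells as full block of FRET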
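Material – GST-tagged NR2E3 plus biotinylated RetCOR corepressor · Quantity – NR2E3 fusion 1.35 nM · Times – 5 h incubation at 4 °C · Medium – pH 7.5 Tris-based buffer · Technique – TR-FRET, Eu(K)-anti-GST donor, streptavidin-D2 acceptor, ex 340, em 617/671 nm · Benchmarks – high control biotin, low control 0.6% DMSO · Format – 1536-well plates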
NR2E3 ag confirm: NR2E3 agonists, confirmation, biochemical, TR-FRET | cell-free NR2E3 corepressor release, 5 h | activation (reported as inhibition), % at 3.98 µM | 39% of 360 active | shares compounds with NR2E3 ag-2; in the data active means activation above about 20%
PPARg-NCOR2 ctr: agonists of PPARg-NCOR2 corepressor interaction, counter-screen for NR2E3 agonist project, biochemical, TR-FRET | shares compounds with NR2E3 ag-2 | TR-FRET PPARg-NCOR2 coregulator interaction | inhibition, % at 3.98 µM | 45% of 360 active; in the data active means inhibition above about 20%;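 further: 0% = DMSO vehicle and 100% = wells without protein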
PG9 binder conf: binders of anti-gp120 antibody PG9, confirmation, biochemical, TR-FRET; shares compounds with PG9 Ab binder; TR-FRET PG9 antibody binding; inhibition, % at 6.7 µM; 90% of 1,500 active; AID 651571, 2012; in the data active means inhibition above about 9%
PGV04 Ab binding: binders of control antibody PGV04, counter-screen for PG9 antibody binder project, biochemical, TR-FRET, distinct HIV envelope site; shares compounds with PG9 Ab binder; TR-FRET PGV04 antibody-gp120 binding; inhibition, % at 6.7 µM; 95% of 1,500 active; in the data active means inhibition above about 9.5%
* marks the source's active call; other numbers are inactive results; x = no result shown. An excerpt weighted towards active compounds, which were near 1.9% of everything screened.

SMILES | NR2E3 ag-1 | MT1-MMP act inh | NR1D1 modulator | SKN-1 block | PG9 Ab binder | NR2E3 ag-2 | NR2E3 ag confirm | PPARg-NCOR2 ctr | PG9 binder conf | PGV04 Ab binding
CN1C(=O)C2(NCCc3c2[nH]c2ccccc32)c2ccccc21 (stereo not given) | -1.8 | -2.7 | 1.9 | 11.5 | 0.9 | 1.8 | x | x | x | x
COC(=O)c1cc2c(-c3ccccc3)c(C)c3ccccn3c-2c1C(=O)OC | -34.7 | -19.4 | 3.2 | 1.7 | 25.6* | 27.7* | 30.4* | 29.4* | 34.8* | 52.5*
O=C(O)c1cc(-c2cccnc2)nc2ccc(Br)cc12 | 0.3 | 3.4 | -4.6 | 0.1 | 44.3* | 56.0* | 57.5* | 56.7* | 55.6* | 68.9*
CC(=O)Oc1cccc(C)c1 | x | x | -4.0 | x | x | x | x | x | x | x
CC(=O)COc1ncnc2c(Cl)cc(Cl)cc12 | -29.8 | -0.2 | 0.7 | 8.3 | -1.1 | -0.8 | x | x | x | x
O=c1c2oc3ccccc3c2[nH]c(=S)n1-c1ccc(F)cc1 | 8.1 | -2.2 | -6.1 | 3.6 | 10.1* | 44.0* | 32.3* | 24.3* | 11.9* | 12.0*
CCCCCCCCN1C(=O)[C@@H](CC(=O)NCC2CCCCC2)C[C@@]2(C(=O)OC)C1=C[C@H](C1CCCC1)O[C@@H]2C | x | x | 3.7 | x | -0.7 | x | x | x | x | x
O=C(CN1C(=O)S/C(=C\c2ccccc2)C1=O)NNC(=O)c1ccccc1O | 3.6 | 5.7 | 5.5 | 6.9 | -1.1 | -0.6 | x | x | x | x
O=C(O)C1CCN(c2nc(-c3ccccc3)c3cc(Br)ccc3n2)CC1 | -59.2 | -12.5 | 0.8 | 19.2 | 15.1* | 20.9* | 23.7* | 25.0* | 17.1* | 36.5*
C=CCOc1cccc(C2C(C(=O)c3cc4ccccc4o3)=C(O)C(=O)N2c2cc(C)on2)c1 (stereo not given) | -5.0 | 1.4 | -3.3 | 6.0 | 16.8* | 24.0* | 31.3* | 32.9* | 22.2* | 35.1*
CSc1ccc(C(=O)NCC2CCN(C(=O)C(=O)c3cc4ccccc4o3)CC2)cc1 | x | x | 5.8 | x | -0.1 | x | x | x | x | x
CCn1cc(C(=O)N2CCN(c3ccc(F)cc3)CC2)c(=O)c2ccc(C)nc21 | x | x | 5.8 | x | x | x | x | x | x | x
O=C(CCCC(=O)OCC(=O)c1cccs1)Nc1ccc(F)cc1 | -16.4 | -1.0 | 0.6 | 5.9 | 0.9 | 3.5 | x | x | x | x
O=[N+]([O-])c1ccc(OC[C@@H](O)CN2CCC(C(O)(c3ccccc3)c3ccccc3)CC2)c(Cl)c1 | x | x | -0.8 | x | x | x | x | x | x | x
Cc1ccc2sc(NNC(=O)C3=COCCO3)nc2c1C | -30.2 | 6.2 | -5.0 | 8.8 | -1.3 | 2.5 | x | x | x | x
COc1ccccc1C1C(C(=O)c2cc3ccccc3o2)=C(O)C(=O)N1c1cc(C)on1 (stereo not given) | -5.3 | 3.1 | -4.5 | -5.9 | 10.5* | 22.0* | 19.8* | 19.0 | 18.4* | 32.1*
O=C(O)c1cc(-c2ccc3c(c2)OCO3)nc2ccc(Br)cc12 | -42.5 | 0.2 | 0.1 | 5.3 | 20.3* | 37.7* | 44.4* | 55.4* | 27.8* | 34.1*
O=C(CCCc1nc2ccccc2s1)Nc1nccs1 | -14.0 | -2.0 | -0.2 | -2.0 | -0.4 | 3.2 | x | x | x | x
COC(=O)c1cc(Br)c(=O)n(-c2nccs2)c1 | 4.1 | 1.7 | 6.3 | 4.7 | 28.0* | 24.7* | 22.5* | 24.3* | 36.7* | 50.0*
Cc1c(NC(=O)c2ncn[nH]2)cccc1-c1nc2ccccc2s1 | -12.5 | -3.4 | 10.4 | 1.0 | 27.2* | 19.8* | 5.4 | 18.4 | 33.2* | 50.7*
CCCCCCCCN1C(=O)[C@@H](CC(=O)NCc2cccc3ccccc23)C[C@@]2(C(=O)OC)C1=C[C@H](C(C)C)O[C@@H]2C1CC1 | x | x | 3.2 | x | x | x | x | x | x | x
COc1cccc(C2C(C(=O)c3cc4ccccc4o3)=C(O)C(=O)N2c2cc(C)on2)c1 (stereo not given) | -28.6 | -1.3 | -7.7 | 5.5 | 19.6* | 26.8* | 26.5* | 26.4* | 17.4* | 24.9*
Cc1cc(C)nc(NC(=O)CSc2nc3cc(Cl)ccc3s2)n1 | 11.0 | 7.4 | 1.7 | 10.0 | -1.5 | 1.8 | x | x | x | x
Cc1onc(-c2ccccc2Cl)c1C(=O)Nc1nnc(-c2ccc(Br)cc2)s1 | 14.1 | 4.0 | -0.1 | 2.4 | 27.0* | 21.5* | 14.3 | 15.0 | 31.5* | 49.5*
O=C(O)c1cc(-c2cccs2)nc2ccc(Br)cc12 | -35.0 | 0.3 | 6.1 | -5.4 | 40.4* | 41.3* | 41.2* | 52.9* | 54.5* | 77.1*
O=C1C=C(O)c2cccc3cccc1c23 | -26.4 | -17.4 | 1.1 | -6.8 | 48.7* | 23.2* | 10.6 | 19.0 | 39.1* | 58.1*
CC(C)(C)C(=O)COC(=O)c1ccc(N)c([N+](=O)[O-])c1 | -2.6 | -0.9 | -0.2 | 2.5 | -0.9 | -0.4 | x | x | x | x
C[C@@H]1CN([C@@H](C)CO)C(=O)CCCn2cc(nn2)CO[C@H]1CN(C)C(=O)Nc1ccc2c(c1)OCCO2 | x | x | -6.4 | x | -0.3 | x | x | x | x | x
COC(=O)c1cc2c(c3c4cc(F)ccc4n(S(=O)(=O)c4cccc(C)c4)c13)C(=O)N(C)C2 | x | x | 1.6 | x | 0.1 | x | x | x | x | x
COC(=O)c1cc2ccsc2n1CC(=O)Nc1cc(C)cc(C)c1 | -11.1 | -2.9 | 15.5 | -1.2 | 33.1* | 36.5* | 19.1 | 19.9* | 38.4* | 47.8*
